The text below walks through data of ChEMBL document CHEMBL1155046, “Chemical constituents of Aristolochia constricta: antispasmodic effects of its constituents in guinea-pig ileum and isolation of a diterpeno-lignan hybrid” (2008).

Where only a bound is given, the exact number is not on record here.

The subject of assay [1] is Ileum. Kind of assay: Antispasmodic activity in guinea pig ileum assessed as inhibition of electrically-induced smooth muscle contraction. Format: functional, Cavia porcellus. Put shortly:
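Male albino guinea-pig ileum (300-450 g) held under 1 g tension in Krebs-Henseleit at 38.5 °C, gassed 95% O2/5% CO2. Transmural stimulation through platinum ring electrodes: supramaximal 38.6 V, 0.2 Hz, 0.3 ms square pulses. Once twitch was stable, compounds added cumulatively at 10, 30, 100 µM. Isotonic recording, contraction as % of control. IC50 calculated. Mean ± SEM from 4-5 animals. DMSO vehicle <1% final.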

In assay [2] the test system is Ileum. Kind of assay: Antispasmodic activity in guinea pig ileum assessed as inhibition of acetylcholine-induced smooth muscle contraction. Format: functional, Cavia porcellus. Put shortly:
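Ileum from male albino guinea pigs (300-450 g) in Krebs-Henseleit solution, 1 g tension, 10 mL bath, 38.5 °C, 95% O2/5% CO2. After 0.5 h equilibration, checked with 3 µM ACh three times. Samples (10, 30, 100 µM) added noncumulatively 20 min before 3 µM ACh. Contraction recorded isotonically, expressed as % of untreated ACh height. IC50 calculated. Mean ± SEM, 4-5 animals. DMSO <1% final.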

One may read the IC50 as the concentration that inhibits the measured activity by half.

As to `CC1(C)CCC[C@]2(C)[C@@H]1CC[C@@]13C[C@H](CC[C@H]12)[C@@](O)(CO)C3`, the IC50 in the assay with Ileum [1] and in the assay with Ileum [2] was > 100 µM in each case.
`C=C1C[C@@]23CC[C@H]4[C@@](C)(CCC[C@]4(C)C(=O)O)[C@@H]2CCC1C3`: the results for the concentration for half-maximal inhibition (IC50) in the assay on Ileum [1] and with Ileum [2] were 28.2 µM and 25.4 µM, respectively.
The matching figures for `CC1(C)CCC[C@]2(C)[C@@H]1CC[C@]13C=C(COC4OC[C@H](Cc5ccc6c(c5)OCO6)[C@H]4Cc4ccc5c(c4)OCO5)[C@@H](CC[C@H]12)C3` (some centres undefined): > 100 µM and > 100 µM.
In the same order, the values of `COc1ccc(CCN(C)CCCC(C#N)(c2ccc(OC)c(OC)c2)C(C)C)cc1OC` (centres undefined) [VERAPAMIL] are 0.25 µM and 0.28 µM.
The matching figures for `CC1(C)CCC[C@]2(C)[C@@H]1CC[C@]13C=C(CO)[C@@H](CC[C@H]12)C3`: 34.1 µM and > 100 µM.
With `O[C@H]1OC[C@H](Cc2ccc3c(c2)OCO3)[C@H]1Cc1ccc2c(c1)OCO2`, the half-maximal inhibitory concentration (IC50) in the assay with Ileum [1] came out at 51.6 µM; in the assay with Ileum [2], 23.6 µM.
The matching figures for `OC[C@H](Cc1ccc2c(c1)OCO2)[C@H](CO)Cc1ccc2c(c1)OCO2` [DIHYDROCUBEBIN]: > 100 µM and 40.4 µM.
The matching figures for `COc1cccc2c1cc([N+](=O)[O-])c1c(C(=O)O)cc3c(c12)OCO3` [ARISTOLOCHIC ACID]: 64 µM and > 100 µM.
In the same order, the values of `COc1cc(C[C@H]2C(=O)OC[C@@H]2Cc2ccc3c(c2)OCO3)ccc1O` are 58.3 µM and 26.8 µM.
`O=C1OC[C@H](Cc2ccc3c(c2)OCO3)[C@H]1Cc1ccc2c(c1)OCO2` [HINOKININ]: the half-inhibitory concentration (IC50) in the assay on Ileum [1] was 69.8 µM; in the assay on Ileum [2], 27.3 µM.
As to `COc1cc2c(cc1C)C(=O)CCC2C` (single isomer, unassigned; (+)), the figures for the concentration for half-maximal inhibition (IC50) in the assay on Ileum [1] and in the assay on Ileum [2] were > 100 µM and 89.8 µM, respectively.
On to `COc1cc(C[C@H]2CO[C@@H](O)[C@@H]2Cc2ccc3c(c2)OCO3)ccc1O`, for which the half-maximal inhibitory concentration (IC50) with Ileum [1] is 52.8 µM; in the assay with Ileum [2], 39.5 µM.
